Assays:
RmuAP1CD = test: Effects of chemicals; format: biochemical, Rhodotorula mucilaginosa; details: same test as Table 1; preincubation 37 °C, 3 h; BSA, pH 2.5
Procedure, shortened: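 Residual activity was then measured with 10 μg enzyme and 5 mg BSA per 1 mL at pH 2.5 for 1–1.5 h. The reaction was stopped with cold TCA (10% w/v final), centrifuged, and supernatant A280 read. Triplicate.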

pepsin = pepsin (Sus scrofa, UniProt P00791); test: biochemical; design: species or system porcine; details: for Proteolytic activity of pepsin (residual activity): pH 2.5
Sequence of pepsin (P00791 60-385): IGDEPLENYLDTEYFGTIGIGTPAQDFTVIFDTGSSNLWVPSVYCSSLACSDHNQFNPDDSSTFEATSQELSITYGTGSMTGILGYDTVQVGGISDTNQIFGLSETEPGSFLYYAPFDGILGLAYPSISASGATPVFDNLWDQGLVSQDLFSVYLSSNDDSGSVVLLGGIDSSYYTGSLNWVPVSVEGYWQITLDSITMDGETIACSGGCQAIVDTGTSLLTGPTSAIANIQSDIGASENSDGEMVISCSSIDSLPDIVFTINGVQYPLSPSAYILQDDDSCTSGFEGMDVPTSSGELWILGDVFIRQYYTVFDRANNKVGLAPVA

BSA = details: cited from earlier work
[1] = BSA denatured by 10 min preincubation at pH 0.8

O=S(=O)(F)Cc1ccccc1 [PMSF, phenylmethylsulfonyl fluoride]
Effect on the proteolytic activity of RmuAP1CD (in words) (RmuAP1CD): unaffected

OCCS [β-ME, β-mercaptoethanol]
Effect on the proteolytic activity of RmuAP1CD (in words) (RmuAP1CD): did not influence the peptidase activity | Proteolytic activity of pepsin (residual activity) (pepsin): 90 ± 1.0%

pepstatin A
Effect on the proteolytic activity of RmuAP1CD (in words) (RmuAP1CD): drastically inhibited

O=C(O)CN(CCN(CC(=O)O)CC(=O)O)CC(=O)O [EDTA, ethylenediaminetetraacetic acid]
Effect on the proteolytic activity of RmuAP1CD (in words) (RmuAP1CD): unaffected | remaining activity at 5000 µM (pepsin; pH 2.5, read-out: Proteolytic activity of pepsin (residual activity)): 95 ± 2.5%

CCCCCCCCCCCCOS(=O)(=O)[O-].[Na+] [SDS, sodium dodecyl sulfate]
Effect on the proteolytic activity of RmuAP1CD (in words) (RmuAP1CD): moderately inhibited | Proteolytic activity of pepsin (residual activity) (pepsin): 30 ± 4.0%

Triton X-100
Effect on the proteolytic activity of RmuAP1CD (in words) (RmuAP1CD): moderately inhibited

pepsin
Activity of pepsin on HCl-denatured BSA at pH 4.5 (BSA; [1]): 65% | pH of peak activity of pepsin on HCl-denatured BSA (BSA; [1]): 3.0 | Optimum pH of pepsin for BSA (BSA; native BSA, pH 1.0 to 5.5): about 1.7 | Activity of pepsin on BSA at pH 4.0, of its peak value (BSA; native BSA): 10%

Reference: publication PMC10655810 (Journal of Agricultural and Food Chemistry, 2023)
